In brackets after ≈: the same amount, converted by molar mass.
Assays:
B. cereus 6591 = assay: Minimum inhibitory concentration; assay type: cell-based
How it was run: (§1)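 Broth microdilution in Mueller Hinton Broth per CLSI. Inoculum was pre-incubated in TSB at 30°C to 0.5 McFarland. Amoxicillin, ampicillin, cefotaxime and gentamicin were tested over 0.5–1024 µg.mL−1, alone or with test compound at 128 µg.mL−1. Each set was repeated three times.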

S. aureus 7314 = assay: Minimum inhibitory concentration; assay type: cell-based
How it was run: as §1

E. coli 2101123 = assay: Minimum inhibitory concentration; assay type: cell-based
How it was run: as §1

RAW 264.7 cells = assay: MTT cell viability assay; assay type: cell-based, murine; conditions: RAW 264.7 monocytes; 24 h
How it was run: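 RAW 264.7 cells kept in DMEM with 4 mM L-glutamine, 10% FCS, 2 mM nonessential amino acids and penicillin/streptomycin at 37°C, 5% CO2. Cells were exposed 24 h to test compound or antibiotics, free or combined. Viability was read by MTT (reagent 5 mg.mL−1 in PBS) in three replicates, as % of PBS (pH 7.4) control; mastoparan-L (1–100 μg.mL−1) was the positive control.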

[1] = system: E. coli 1812446 clinical strain; assay: Murine non-lethal Escherichia coli infection model; assay type: in vivo, C57BL/6 mice; conditions: E. coli infected mice
How it was run: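 C57BL/6 mice (18–22 g, n = 6/group) got i.p. 200 μl holding 2.5 × 10^8 CFU of E. coli 1812446. One hour later they were treated i.p. with penicillin or ampicillin (100 or 200 mg.kg−1) or gentamicin (10 mg.kg−1), at 12, 24, 48 and 72 h over 7 days. On day 7, blood and peritoneal fluid were serially diluted and plated in triplicate on Mueller Hinton agar at 37°C overnight. Detection limit was 100 CFU.ml−1.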

E. coli 1812446 = assay: Minimum inhibitory concentration; assay type: cell-based
How it was run: as §1

S. aureus (ATCC33591) = assay: Murine non-lethal Staphylococcus aureus infection model; assay type: in vivo, C57BL/6 mice; conditions: S. aureus infected mice
How it was run: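 C57BL/6 mice (18–22 g, n = 6/group) got i.p. 100 µL of S. aureus ATCC33591 at 2 × 10^5 CFU.mL−1. After 1 h, penicillin or ampicillin (100 or 200 mg.kg−1) or cefotaxime (35 mg.kg−1) was given i.p. at 12, 24, 48 and 72 h over 7 days. Day-7 blood and peritoneal fluid were serially diluted, plated in triplicate on mannitol salt agar, and counted as CFU.mL−1.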

E. coli (TEM-1) = assay: Minimum inhibitory concentration; assay type: cell-based
How it was run: as §1

P. aeruginosa 6817 = assay: Minimum inhibitory concentration; assay type: cell-based
How it was run: as §1

E. coli 6881 = assay: Minimum inhibitory concentration; assay type: cell-based
How it was run: as §1

S. aureus ATCC33591 = assay: Minimum inhibitory concentration; assay type: cell-based
How it was run: as §1

[2] = B. cereus 6591, in the presence of dBLIP1 (128 µg.mL^−1)
[3] = B. cereus 6591, in the presence of dBLIP2 (128 µg.mL^−1)
[4] = S. aureus 7314, in the presence of dBLIP1 (128 µg.mL^−1)
[5] = S. aureus 7314, in the presence of dBLIP2 (128 µg.mL^−1)
[6] = E. coli 2101123, in the presence of dBLIP1 (128 µg.mL^−1)
[7] = E. coli 2101123, in the presence of dBLIP2 (128 µg.mL^−1)
[8] = E. coli 1812446, in the presence of dBLIP1 (128 µg.mL^−1)
[9] = E. coli 1812446, in the presence of dBLIP2 (128 µg.mL^−1)
[10] = P. aeruginosa 6817, in the presence of dBLIP1 (128 µg.mL^−1)
[11] = P. aeruginosa 6817, in the presence of dBLIP2 (128 µg.mL^−1)
[12] = E. coli 6881, in the presence of dBLIP1 (128 µg.mL^−1)
[13] = E. coli 6881, in the presence of dBLIP2 (128 µg.mL^−1)
[14] = S. aureus ATCC33591, in the presence of dBLIP1 (128 µg.mL^−1)
[15] = S. aureus ATCC33591, in the presence of dBLIP2 (128 µg.mL^−1)
[16] = Staphylococcus aureus, ATCC33591
[17] = E. coli (TEM-1), in the presence of dBLIP1 (128 µg.mL^−1)
[18] = E. coli (TEM-1), in the presence of dBLIP2 (128 µg.mL^−1)

Compound	MIC (B. cereus 6591; [2]) [µg/mL]	MIC (B. cereus 6591; [3]) [µg/mL]	MIC (B. cereus 6591; Bacillus cereus, 6591) [µg/mL]	MIC (S. aureus 7314; [4]) [µg/mL]	MIC (S. aureus 7314; [5]) [µg/mL]	MIC (S. aureus 7314; Staphylococcus aureus, 7314) [µg/mL]	MIC (E. coli 2101123; [6]) [µg/mL]	MIC (E. coli 2101123; [7]) [µg/mL]	MIC (E. coli 2101123; Escherichia coli, 2101123) [µg/mL]	cytotoxic activity against RAW 264.7 (MTT cell viability) (RAW 264.7 cells) [µg/mL]	MIC (E. coli 1812446; [8]) [µg/mL]	MIC (E. coli 1812446; [9]) [µg/mL]	MIC (E. coli 1812446; Escherichia coli, 1812446) [µg/mL]	MIC (E. coli (TEM-1); Escherichia coli) [µg/mL]	MIC (P. aeruginosa 6817; [10]) [µg/mL]	MIC (P. aeruginosa 6817; [11]) [µg/mL]	MIC (P. aeruginosa 6817; Pseudomonas aeruginosa, 6817) [µg/mL]	MIC (E. coli 6881; [12]) [µg/mL]	MIC (E. coli 6881; [13]) [µg/mL]	MIC (E. coli 6881; Escherichia coli, 6881) [µg/mL]	also measured
CC1(C)S[C@@H]2[C@H](NC(=O)[C@H](N)c3ccccc3)C(=O)N2[C@H]1C(=O)O [AMP, Ampicillin]	16	8	256 (≈ 733 µM)	32	32	512 (≈ 1470 µM)	256	256	> 512	200	512	512	> 512	1020 (≈ 2930 µM)	32	32	512 (≈ 1470 µM)	32	32	128 (≈ 366 µM)	CFU, antibiotic alone ([1]; 100 mg.kg^−1 i.p.): did not cause any bactericidal effect; CFU, antibiotic alone ([1]; 200 mg.kg^−1 i.p.): a lower reduction in CFU; CFU, antibiotic alone (S. aureus (ATCC33591); 200 mg.kg^−1 i.p.): CFUs were slightly reduced; MIC (S. aureus ATCC33591; [14]): 128 µg/mL; MIC (S. aureus ATCC33591; [15]): 128 µg/mL; MIC (S. aureus ATCC33591; [16]): 512 µg/mL (≈ 1470 µM)
CC1(C)S[C@@H]2[C@H](NC(=O)[C@H](N)c3ccc(O)cc3)C(=O)N2[C@H]1C(=O)O [AMX, Amoxicillin]	8	8	256 (≈ 701 µM)	32	16	512 (≈ 1400 µM)	8	8	256 (≈ 701 µM)		16	16	256 (≈ 701 µM)	128 (≈ 350 µM)	32	16	512 (≈ 1400 µM)	32	16	128 (≈ 350 µM)	MIC (S. aureus ATCC33591; [14]): 32 µg/mL; MIC (S. aureus ATCC33591; [15]): 32 µg/mL; MIC (S. aureus ATCC33591; [16]): 512 µg/mL (≈ 1400 µM)
CO/N=C(\C(=O)N[C@@H]1C(=O)N2C(C(=O)O)=C(COC(C)=O)CS[C@H]12)c1csc(N)n1 [CTX, Cefotaxime]	8	8	64 (≈ 141 µM)	8	8	128 (≈ 281 µM)	8	8	128 (≈ 281 µM)		16	16	256 (≈ 562 µM)	32 (≈ 70.3 µM)	8	8	64 (≈ 141 µM)	8	8	64 (≈ 141 µM)	CFU, antibiotic alone (S. aureus (ATCC33591); cefotaxime 35 mg.kg^−1 i.p.): efficient reduction in CFU; MIC (E. coli (TEM-1); [17]): 4 µg/mL; MIC (E. coli (TEM-1); [18]): 4 µg/mL; MIC (S. aureus ATCC33591; [14]): 8 µg/mL; MIC (S. aureus ATCC33591; [15]): 8 µg/mL; MIC (S. aureus ATCC33591; [16]): 128 µg/mL (≈ 281 µM)
CNC(C)C1CCC(N)C(OC2C(N)CC(N)C(OC3OCC(C)(O)C(NC)C3O)C2O)O1 (centres unmarked) [GEN, Gentamicin]	4	4	32 (≈ 67 µM)	8	8	64 (≈ 134 µM)	128	128	256 (≈ 536 µM)	150	128	128	512 (≈ 1070 µM)	32 (≈ 67 µM)	8	8	32 (≈ 67 µM)	4	4	32 (≈ 67 µM)	CFU, antibiotic alone ([1]; gentamicin 10 mg.kg^−1 i.p.): efficient CFU decline; MIC (E. coli (TEM-1); [17]): 4 µg/mL; MIC (E. coli (TEM-1); [18]): 4 µg/mL; MIC (S. aureus ATCC33591; [14]): 8 µg/mL; MIC (S. aureus ATCC33591; [15]): 8 µg/mL; MIC (S. aureus ATCC33591; [16]): 64 µg/mL (≈ 134 µM)
CC1(C)S[C@@H]2[C@H](NC(=O)Cc3ccccc3)C(=O)N2[C@H]1C(=O)O [Penicillin G]										150											
Mastoparan-L										10											

Reference: PMC4127500 (Scientific Reports, 2014)
